Results published in ChEMBL document CHEMBL1128216, “Rational design and synthesis of small molecule, non-oligosaccharide selectin inhibitors: (alpha-D-mannopyranosyloxy)biphenyl-substituted carboxylic acids” (J Med Chem, 1995).
Each block holds one compound with its values, some of them ahead of it.

Columns and labels:
[1] = target: T1, E-selectin (Homo sapiens) (UniProt P16581); assay: In vitro inhibitory activity against sialyl Lewis X expressing HL60 cell binding to recombinant human E-selectin at 17 mM concentration; type: cell-based; conditions: HL-60
T1 sequence (whole entry): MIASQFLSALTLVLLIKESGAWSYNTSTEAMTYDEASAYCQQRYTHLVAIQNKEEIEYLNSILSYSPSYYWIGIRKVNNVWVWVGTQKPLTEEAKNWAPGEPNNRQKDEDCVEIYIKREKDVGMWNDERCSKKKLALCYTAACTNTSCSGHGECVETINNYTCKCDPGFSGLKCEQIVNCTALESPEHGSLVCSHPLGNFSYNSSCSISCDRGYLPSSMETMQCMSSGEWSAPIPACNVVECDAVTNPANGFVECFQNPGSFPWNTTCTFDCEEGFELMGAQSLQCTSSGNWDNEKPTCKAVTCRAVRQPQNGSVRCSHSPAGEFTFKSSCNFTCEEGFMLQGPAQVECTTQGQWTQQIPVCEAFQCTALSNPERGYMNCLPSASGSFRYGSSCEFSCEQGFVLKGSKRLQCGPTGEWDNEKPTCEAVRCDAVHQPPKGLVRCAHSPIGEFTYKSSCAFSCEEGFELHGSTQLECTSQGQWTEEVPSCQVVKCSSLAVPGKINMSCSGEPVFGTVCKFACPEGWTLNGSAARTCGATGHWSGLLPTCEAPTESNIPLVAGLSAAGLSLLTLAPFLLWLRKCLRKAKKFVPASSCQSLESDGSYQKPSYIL
How it was run: (§1)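 Human E-selectin (lectin, EGF and two complement repeats) fused to mouse IgG was captured on anti-mouse IgG magnetic beads overnight at 4 °C. Wells were pre-blocked with 3% BSA/PBS. Compound in PBS was mixed with calcein-labelled HL60 cells (10⁷/mL, RPMI 1640 + 10% FCS) and beads (4 × 10⁶/mL) for 10 min at room temperature. Unbound cells were removed magnetically with two PBS washes, and bound cells were lysed in 1% NP40.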

P-selectin = target: T2, P-selectin (Homo sapiens, UniProt P16109); assay: In vitro inhibitory activity against sialyl Lewis X expressing HL60 cell binding Selectin P; type: cell-based, HL-60
T2 sequence (P16109 whole entry): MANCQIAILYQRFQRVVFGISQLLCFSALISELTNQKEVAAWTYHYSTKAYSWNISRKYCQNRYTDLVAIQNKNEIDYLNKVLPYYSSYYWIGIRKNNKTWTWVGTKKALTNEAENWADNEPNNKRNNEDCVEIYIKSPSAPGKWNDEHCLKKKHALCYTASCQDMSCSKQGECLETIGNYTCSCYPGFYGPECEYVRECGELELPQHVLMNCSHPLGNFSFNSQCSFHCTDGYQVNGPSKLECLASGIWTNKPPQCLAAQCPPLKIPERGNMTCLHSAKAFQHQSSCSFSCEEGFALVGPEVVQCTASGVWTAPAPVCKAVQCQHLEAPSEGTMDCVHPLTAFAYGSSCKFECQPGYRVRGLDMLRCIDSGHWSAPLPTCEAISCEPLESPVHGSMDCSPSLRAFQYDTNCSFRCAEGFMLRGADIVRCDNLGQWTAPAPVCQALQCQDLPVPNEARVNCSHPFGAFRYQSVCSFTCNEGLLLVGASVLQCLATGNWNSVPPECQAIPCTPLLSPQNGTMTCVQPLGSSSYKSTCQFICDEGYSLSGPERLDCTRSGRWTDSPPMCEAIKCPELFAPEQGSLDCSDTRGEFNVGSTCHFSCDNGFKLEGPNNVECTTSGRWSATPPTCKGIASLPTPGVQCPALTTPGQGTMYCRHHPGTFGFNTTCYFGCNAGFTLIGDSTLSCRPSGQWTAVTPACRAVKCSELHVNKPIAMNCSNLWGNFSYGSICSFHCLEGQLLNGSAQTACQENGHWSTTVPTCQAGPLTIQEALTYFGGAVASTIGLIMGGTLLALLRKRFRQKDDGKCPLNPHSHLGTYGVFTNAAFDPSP

[2] = target: T3, L-selectin (Mus musculus) (UniProt P18337); assay: In vitro inhibitory activity against sialyl Lewis X expressing HL60 cell binding to Selectin L at 6 mM concentration; type: cell-based; conditions: HL-60
T3 sequence (whole entry): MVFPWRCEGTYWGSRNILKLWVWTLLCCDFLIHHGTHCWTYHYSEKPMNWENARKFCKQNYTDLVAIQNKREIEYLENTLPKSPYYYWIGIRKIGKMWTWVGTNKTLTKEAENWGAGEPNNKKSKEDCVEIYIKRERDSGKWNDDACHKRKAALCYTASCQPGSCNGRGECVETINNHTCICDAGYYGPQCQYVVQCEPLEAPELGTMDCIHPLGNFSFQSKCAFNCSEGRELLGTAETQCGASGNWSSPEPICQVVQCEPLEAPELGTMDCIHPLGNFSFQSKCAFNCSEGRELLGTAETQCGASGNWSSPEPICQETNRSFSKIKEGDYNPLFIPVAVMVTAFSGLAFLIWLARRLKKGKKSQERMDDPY

[3] = target: T4, P-selectin (Homo sapiens) (UniProt P16109); assay: In vitro inhibitory activity against sialyl Lewis X expressing HL60 cell binding Selectin P at 24 mM concentration; type: cell-based; conditions: HL-60
T4 sequence (whole entry): T2 sequence (P16109 whole entry)

E-selectin = target: T5, E-selectin (Homo sapiens, UniProt P16581); assay: In vitro inhibition of HL60 (human leukemia) cell binding to human recombinant e-selectin.; type: cell-based, HL-60; how it was run: as §1
T5 sequence (P16581 whole entry): T1 sequence (whole entry)

[4] = target: T1, E-selectin (Homo sapiens); assay: In vitro inhibitory activity against sialyl Lewis X expressing HL60 cell binding to recombinant human E-selectin at 32 mM concentration; type: cell-based; conditions: HL-60; how it was run: as §1
[5] = target: T4, P-selectin (Homo sapiens); assay: In vitro inhibitory activity against sialyl Lewis X expressing HL60 cell binding Selectin P at 20 mM concentration; type: cell-based; conditions: HL-60
[6] = target: T3, L-selectin (Mus musculus); assay: In vitro inhibitory activity against sialyl Lewis X expressing HL60 cell binding Selectin L at 5 mM concentration; type: cell-based; conditions: HL-60
[7] = target: T4, P-selectin (Homo sapiens); assay: In vitro inhibitory activity against sialyl Lewis X expressing HL60 cell binding Selectin P at 27 mM concentration; type: cell-based; conditions: HL-60
[8] = target: T1, E-selectin (Homo sapiens); assay: In vitro inhibitory activity against sialyl Lewis X expressing HL60 cell binding to recombinant human E-selectin at 27 mM concentration; type: cell-based; conditions: HL-60; how it was run: as §1

SMILES: O=C(O)C(Oc1cccc(-c2ccccc2O[C@H]2O[C@H](CO)[C@@H](O)[C@@H](O)[C@@H]2O)c1)c1ccccc1 (stereo partly drawn)
inhibition [1]: 70% | IC50 (P-selectin): 17 mM | inhibition [2]: 0%

SMILES: O=C(O)COCc1cccc(-c2ccccc2O[C@H]2O[C@H](CO)[C@@H](O)[C@@H](O)[C@@H]2O)c1
inhibition [3]: 0% | IC50 (E-selectin): 9.5 mM | inhibition [2]: 30%

Next, values leading:

inhibition [4]: 0% | inhibition [5]: 40% | inhibition [6]: 0%
SMILES: O=C(O)C[C@@H](NC(=O)c1cccc(-c2ccccc2O[C@H]2O[C@H](CO)[C@@H](O)[C@@H](O)[C@@H]2O)c1)C(=O)O

inhibition [7]: 0% | IC50 (E-selectin): 16 mM | inhibition [2]: 15%
SMILES: O=C(O)c1cccc(-c2ccccc2O[C@H]2O[C@H](CO)[C@@H](O)[C@@H](O)[C@@H]2O)c1

inhibition [8]: 33%
SMILES: NCCCC[C@H](NC(=O)c1ccc(-c2ccccc2O[C@H]2O[C@H](CO)[C@@H](O)[C@@H](O)[C@@H]2O)cc1)C(=O)O
